From PubChem
MEKK2mut PB1 HTS = MEK5 binding signal on mutant MEKK2 PB1, primary screen, biochemical, multiplex bead flow cytometry, Alexa488-MEK5; Alexa488-MEK5 binding to MEKK2 mutant; percent response, % at 10 µM; hit rate 0.35% among 290,000; AID 1530, 2009; in the data active means percent response above about 24%, passing the limit was not always enough
ABCB1 block = ABCB1 efflux pump inhibitors, primary screen, cell-based, multiplex, flow cytometry, ABCG2 counter-screen; ATP-dependent translocase ABCB1 (Homo sapiens), P08183; CCRF-Adr cells, JC-1 efflux; inhibition, % at 6.6 µM; hit rate 0.067% among 190,000; AID 1326, 2008; in the data active means inhibition above about 40%;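 further: 0% = vehicle and 100% = reference inhibitor; higher value means more JC-1 retained so stronger ABCB1 efflux block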
MEKK3 PB1 HTS = modulators of MEKK3-MEK5 PB1 binding, primary screen, biochemical, wildtype MEKK3, multiplex bead flow cytometry, Alexa488-MEK5; AID 1529, 2009; Mitogen-activated protein kinase kinase kinase 3 (Homo sapiens), Q99759; binding response (% of control), % at 10 µM; hit rate 1.4% among 290,000; bead-based flow cytometry, Alexa488-MEK5 binding to MEKK3; actives lie on both sides; 0 = blocked by unlabeled MEK5, 100 = vehicle;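 active means binding response more than 3 SD above or below the average of its plate-row segment, actives on both sides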;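 further: Alexa488 bead fluorescence after subtracting the streptavidin-only scavenger bead signal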
MEKK2 WT-MEK5 = modulators of MEK5 binding to wildtype MEKK2, primary screen, biochemical, multiplex bead flow cytometry, Alexa488-MEK5; AID 1531, 2009; Alexa488-MEK5 binding to MEKK2 WT; actives lie on both sides; Mitogen-activated protein kinase kinase kinase 2 (Homo sapiens), Q9Y2U5; hit rate 1.1% among 290,000; binding response (% of control), % at 10 µM; in the data active means binding response below about 67% or above about 130%
ABCG2 inh = ABCG2 efflux pump inhibitors, primary screen, multiplex with ABCB1, IgMXP3 cells, flow cytometry. inhibition, % at 6.6 µM. Broad substrate specificity ATP-binding cassette transporter ABCG2 (Homo sapiens), Q9UNQ0. JC-1 efflux. hit rate 0.1% among 190,000;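 active means inhibition above 80%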;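 further: 0% = DMSO and 100% = nicardipine control wells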
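Test system: IgMXP3 cells (ABCG2) mixed with DDAO far-red-labelled CCRF-Adr cells (ABCB1). Reagent: JC-1 transporter substrate. Compound dosing: single test compound dose, 6.6 µM final. Times: 10 min compound exposure, 25 °C. Detection: flow cytometry of retained JC-1 fluorescence. Read-out basis: efflux inhibition in percent versus controls. Controls: nicardipine and DMSO wells.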
MEKK2wt confirm = modulators of MEK5 binding to wildtype MEKK2, confirmation, biochemical, single concentration, multiplex bead flow cytometry | shares compounds with MEKK3 PB1 HTS | Alexa488-MEK5 binding to MEKK2 WT; actives lie on both sides | binding response (% of control), % at 10 µM | hit rate 2.4% among 5,900 | AID 1892, 2009; in the data active means binding response below about 16% or above about 210%; inactive means in between
MEKK2mut confirm = mutant MEKK2 PB1-MEK5 binding signal retest – biochemical, single concentration, multiplex bead flow cytometry, confirmation; shares compounds with MEKK3 PB1 HTS; Alexa488-MEK5 binding to MEKK2 mutant; percent response, % at 10 µM; hit rate 2% among 5,900; AID 1893, 2009; in the data active means percent response mostly above about 71%, no sharp cut-off; inactive means mostly below about 38%;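 further: higher means compound restores mutant binding toward wildtype level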
MEKK3-MEK5 inh = MEKK3 wild-type PB1 binding to MEK5, inhibitors, confirmation, biochemical, bead multiplex flow cytometry, single concentration, wildtype; binding response (% of control), % at 10 µM; shares compounds with MEKK3 PB1 HTS; Alexa488-MEK5 binding to MEKK3; active compounds read low; hit rate 1.8% among 5,900;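 active means binding response below 72% of control, or above a set upper limit, though filed actives all read lower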;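 further: 100% = DMSO only wells and 0% = binding blocked by excess unlabeled MEK5; lower values mean stronger disruption of MEK5 binding to MEKK3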
Starred values were filed as active, the others as inactive; · = not tested or not shown; [ ] = remark or other dose. Most compounds without a hit are left out; they make up all but 2.3% or so of the library.

SMILES	MEKK2mut PB1 HTS	ABCB1 block	MEKK3 PB1 HTS	MEKK2 WT-MEK5	ABCG2 inh	MEKK2wt confirm	MEKK2mut confirm	MEKK3-MEK5 inh
CCOC(=O)C1=C(C)NC(=O)NC1c1ccc(OCC(=O)Nc2ccccc2)c(OC)c1 (configuration not stated)	0.0	-0.8	102.0	105.0	1.7	·	·	·
CCOC(=O)CC1C(=O)NCCN1C(=O)c1ccc(C)cc1 (configuration not stated)	-2.0	·	94.0	98.0	·	·	·	·
CC(=O)NCCC(=O)Nc1nc2ccc(Oc3ccccc3)cc2s1	-1.0	·	103.0	103.0	·	·	·	·
Cc1c(Cl)ccc2sc(NC(=O)CN3C(=O)c4ccccc4C3=O)nc12	-9.0	-0.3	64.0*[inhibitor]	76.0	-1.5	98.0	6.0	98.0
CCN(CC)C(=O)c1cc(-c2ccc3c(c2)OCO3)on1	2.0	·	100.0	101.0	·	·	·	·
CCN(Cc1ccccc1)S(=O)(=O)c1ccc(C(=O)N(CCCN(C)C)c2nc3c(F)cccc3s2)cc1	43.0*	·	110.0	190.0*	·	203.0	39.0	106.0
O=C1OC(c2ccccc2)=C/C1=C\N1CCOCC1	-16.0	0.1	2.0*[inhibitor]	2.0*[inhibitor]	3.0	107.0	3.0	105.0
COc1cccc2c1cc1c(=O)n(CC(=O)NCCCN3CCN(C)CC3)nc(C)n12	3.0	·	98.0	100.0	·	·	·	·
Cc1ccc(/C=N/NC(=O)Cc2ccc(Cl)cc2)s1	-12.0	·	87.0	83.0	·	·	·	·
CCCc1c(C)nc(N2CCN(c3ccccc3OC)CC2)[nH]c1=O	5.0	·	104.0	105.0	·	·	·	·
COc1cccc(CN2CCNC(=O)C2CC(=O)NCCN2CCCCC2=O)c1 (configuration not stated)	6.0	·	106.0	111.0	·	·	·	·
Cc1ccccc1CSc1nnc(C)c(=O)n1N	-4.0	-0.5	86.0	89.0	-3.9	·	·	·
CCN1CCN(c2cc(C)c3cc(NC(=S)NCCN(C)C)ccc3n2)CC1	13.0	·	106.0	125.0	·	·	·	·
CCOCCCNC(=S)NCCCNc1nc2cc3c(cc2cc1C#N)OCO3	-18.0	1.0	1.0*[inhibitor]	-4.0*[inhibitor]	6.8	97.0	-2.0	99.0
COc1ccc2c(-c3ccccc3)cc(SCC(N)=O)nc2c1	115.0*	·	105.0	9.0*[inhibitor]	·	101.0	-1.0	99.0
C/C=C/c1ccc(OCCOCCNCc2ccccc2)c(OC)c1	24.0*	·	113.0	195.0*	·	156.0	31.0	108.0
COc1ccc(C2/C=C\CN(S(=O)(=O)c3ccc(C)cc3)CC(=O)N2Cc2ccc(F)cc2)cc1 (configuration not stated)	2.0	·	129.0*	158.0*	·	102.0	1.0	100.0
Cc1cc(C)c[n+](-c2[nH]c(=O)sc2/C=N/NC([S-])=Nc2ccccc2)c1	1.0	0.1	136.0*	109.0	0.2	98.0	-6.0	97.0
COC(=O)c1ccc(C(=O)OC)c(NC(=O)C(C)(C)C)c1	-1.0	0.6	109.0	103.0	9.8	·	·	·
COc1ccc(CCNc2ccc(S(=O)(=O)N3CCCC3)cc2[N+](=O)[O-])cc1	-1.0	2.0	142.0*	107.0	43.1	103.0	-2.0	101.0
C#CCOCCOCCOCCNc1nc(N2CCN(C(=O)[C@H](CCCCN)n3cc(C(N)CC(C)C)nn3)CC2)nc(N2CCN(C(=O)[C@H](CCC(=O)O)n3cc(C(N)[C@H](C)CC)nn3)CC2)n1 (some centres not stated)	10.0	-0.2	104.0	107.0	1.1	·	·	·
COc1cc(C(=O)NC(=S)Nc2ccc([N+](=O)[O-])cc2)cc(OC)c1OC	2.0	0.1	141.0*	103.0	2.2	104.0	4.0	103.0
C=CCSC1=N/C(=C\c2cccnc2)C(=O)N1c1ccc(OC)cc1	-1.0	0.5	102.0	99.0	-0.1	·	·	·
Cc1ccc(Nc2ncc3c(n2)CC(C)(C)CC3=O)cc1	4.0	0.4	102.0	103.0	5.1	·	·	·
COc1cc(C(=O)NC(=S)Nc2ccc([N+](=O)[O-])cc2C)cc(OC)c1OC	1.0	1.2	97.0	98.0	10.7	·	·	·
SMILES	MEKK2mut PB1 HTS	ABCB1 block	MEKK3 PB1 HTS	MEKK2 WT-MEK5	ABCG2 inh	MEKK2wt confirm	MEKK2mut confirm	MEKK3-MEK5 inh
COc1ccc(N2CCN(C(CNC(=O)C(=O)NCC3CCCO3)c3ccco3)CC2)cc1 (configuration not stated)	1.0	0.7	132.0*	114.0	4.0	105.0	0.0	102.0
O=C(CCCCn1c(=O)c2ccccc2n(Cc2ccccc2)c1=O)NC1CCN(Cc2ccccc2)CC1	-20.0	4.3	22.0*[inhibitor]	32.0*[inhibitor]	2.8	105.0	2.0	101.0
CSc1cccc(NC(=O)c2[nH]c(C)c(C(C)=O)c2C)c1	5.0	·	110.0	111.0	·	·	·	·
CC12CC(c3ccccc3O1)C(C(=O)NCc1ccccc1)C(=O)N2 (configuration not stated)	-6.0	1.6	81.0*[inhibitor]	87.0	7.4	82.0	-10.0	87.0
CCCCNS(=O)(=O)c1ccc2nc(SCC(N)=O)[nH]c2c1	2.0	·	98.0	101.0	·	·	·	·
COc1ccc2cc3cc(C(=O)NCCN4CCN(c5ccccc5F)CC4)oc3nc2c1	·	2.0	·	·	6.1	·	·	·
CCOC(=O)C1=C(c2ccccc2)NC(N)=NC1c1ccc(OCc2ccc(Cl)cc2)c(OC)c1 (configuration not stated)	82.0*	·	105.0	248.0*	·	251.0*	121.0*	112.0
Cc1ccc2cc(CN(C(=O)c3ccco3)c3ccccc3)c(=O)[nH]c2c1	-2.0	0.2	93.0	93.0	0.3	·	·	·
CCc1ccccc1N1CC(C(=O)Nc2cc(C)on2)CC1=O (configuration not stated)	-6.0	·	94.0	95.0	·	·	·	·
CCCCOCCCNCC(=O)Nc1ccc(S(N)(=O)=O)cc1	-10.0	-1.0	81.0	93.0	-2.3	·	·	·
COc1ccccc1C(=O)NNC(=O)C1CC=CCC1 (configuration not stated)	-20.0	·	25.0*[inhibitor]	38.0*[inhibitor]	·	103.0	1.0	102.0
CC(C)[C@H](NC(N)=O)C(=O)Nc1ccc(Oc2ccccc2)cc1	-18.0	0.3	42.0*[inhibitor]	51.0	4.5	108.0	5.0	104.0
O=c1[nH]cc(I)cc1I	-27.0	·	37.0*[inhibitor]	38.0*[inhibitor]	·	101.0	4.0	102.0
COc1ccc(/C=C/c2cc(-c3ccc(C)cc3)o[n+]2C)cc1	18.0	0.3	109.0	155.0*	3.4	112.0	9.0	95.0
Cc1cc(C)c2c(NC(=S)NC(=O)c3ccccc3)n[nH]c2n1	-18.0	-0.3	42.0*[inhibitor]	51.0	-0.9	101.0	8.0	104.0
